# Laboratory results taken from ChEMBL document CHEMBL4330056, “Synthesis and Cytotoxic and Antiviral Profiling of Pyrrolo- and Furo-Fused 7-Deazapurine Ribonucleosides” (J Med Chem, 2018).
# The source made the active and inactive calls. No cut-off for these calls is given here.
# Key:
# Hepatitis C virus [1] = test: Antiviral activity against Hepatitis C virus genotype 1b infected in human Huh-luc replicon cells after 3 days by luciferase assay; assay type: functional, organism-based, Hepacivirus hominis; details: subtype 1b, 72 h
# [2] = Cytotoxicity against human Hep2 cells assessed as reduction in cell viability after 3 days by CellTiter-Glo assay; assay type: cell-based; details: HEp-2 cells
# Hepatitis C virus [3] = test: Antiviral activity against Hepatitis C virus genotype 2a infected in human Huh-luc replicon cells after 3 days by luciferase assay; assay type: functional, organism-based, Hepacivirus hominis; details: subtype 2a, 72 h
# BJ = test: Antiproliferative activity against human BJ cells after 3 days by MTS assay; details: 72 h
# MRC5 = test: Antiproliferative activity against human MRC5 cells after 3 days by MTS assay; details: MRC5, 72 h
# A549 = test: Antiproliferative activity against human A549 cells after 3 days by MTS assay; assay type: functional, cell-based; details: A549, 72 h
# CCRF-CEM = test: Antiproliferative activity against human CCRF-CEM cells after 3 days by MTS assay; assay type: functional, cell-based; details: 72 h
# [4] = Antiproliferative activity against human CEM-DNR-bulk cells after 3 days by MTS assay; details: 72 h
# HCT-116 [5] = test: Antiproliferative activity against human HCT116 cells after 3 days by MTS assay; assay type: functional, cell-based; details: HCT-116, 72 h
# HCT-116 [6] = test: Antiproliferative activity against p53 gene knocked out human HCT116 cells after 3 days by MTS assay; assay type: functional, cell-based; details: HCT-116, 72 h
# K562 = test: Antiproliferative activity against human K562 cells after 3 days by MTS assay; assay type: functional, cell-based; details: K562, 72 h
# [7] = Antiproliferative activity against human K562-TAX cells after 3 days by MTS assay; assay type: functional, cell-based; details: 72 h
# U2OS = test: Antiproliferative activity against human U2OS cells after 3 days by MTS assay; assay type: functional, cell-based; details: 72 h
# HL-60 = test: Antiproliferative activity against human HL60 cells after 72 hrs by XTT assay; assay type: functional, cell-based; details: HL-60, 72 h
# HepG2 = test: Antiproliferative activity against human HepG2 cells after 72 hrs by XTT assay; assay type: functional, cell-based; details: HepG2, 72 h
# HeLa S3 = test: Antiproliferative activity against human HeLaS3 cells after 72 hrs by XTT assay; assay type: functional, cell-based; details: HeLa S3, 72 h
# Adenosine kinase [8] = target: T1, Adenosine kinase (Homo sapiens, UniProt P55263); test: Substrate activity at recombinant human ADK assessed as compound phosphorylation at 50 uM after 20 mins in presence of [3H]-adenosine by UPLC; assay type: ADME
# Adenosine kinase [9] = target: T1, Adenosine kinase; test: Inhibition of recombinant human ADK using [3H]-adenosine as substrate after 20 mins by TLC scanner-based analysis relative to control
# How it was run: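 ADK inhibition: 50 μM adenosine substrate with 10 μM test compound and 97 ng enzyme, 20 min at 37 °C.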
# Influenza A virus = test: Antiviral activity against Influenza A virus (A/Mexico/4108/2009(H1N1)) infected in MDCK cells assessed as inhibited virus-induced cytopathic effect incubated for 2 days by XTT assay; assay type: functional, organism-based
# Human orthopneumovirus = test: Antiviral activity against Human respiratory syncytial virus A2 infected in Hep2 cells assessed as reduction in virus-induced cytopathic effect incubated for 4 days by CellTiter-Glo viability reagent based assay; assay type: functional, organism-based
# Coxsackievirus B3 = test: Antiviral activity against Human coxsackie B3 Nancy infected in human HeLa cells assessed as inhibited virus-induced cytopathic effect incubated for 2 days by XTT assay; assay type: functional, organism-based
# Human alphaherpesvirus 1 = test: Antiviral activity against human herpesvirus 1 HF infected in African green monkey Vero cells assessed as inhibited virus-induced cytopathic effect incubated for 3 days by XTT assay; assay type: functional, organism-based
# dengue virus type 2 = test: Antiviral activity against Dengue virus 2 Thailand/16681/84 infected in African green monkey Vero cells assessed as inhibition of virus replication incubated for 3 days by fluorescence microscopy; assay type: functional, organism-based
# T1 sequence (P55263 whole entry): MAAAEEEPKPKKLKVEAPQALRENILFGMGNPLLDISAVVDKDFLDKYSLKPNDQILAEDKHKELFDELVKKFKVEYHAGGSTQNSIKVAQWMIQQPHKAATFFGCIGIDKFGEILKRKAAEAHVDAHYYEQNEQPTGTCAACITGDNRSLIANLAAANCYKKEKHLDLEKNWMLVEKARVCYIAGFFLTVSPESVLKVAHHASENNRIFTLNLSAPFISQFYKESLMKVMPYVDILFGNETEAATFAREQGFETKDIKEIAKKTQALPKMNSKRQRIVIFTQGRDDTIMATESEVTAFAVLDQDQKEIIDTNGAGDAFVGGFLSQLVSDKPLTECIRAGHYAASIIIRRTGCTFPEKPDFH
SMILES,EC50 (Hepatitis C virus [1]) [µM],CC50 at 72 h [2] [µM],EC50 (Hepatitis C virus [3]) [µM],IC50 (BJ) [µM],IC50 (MRC5) [µM],IC50 (A549) [µM],IC50 (CCRF-CEM) [µM],IC50 [4] [µM],IC50 (HCT-116 [5]) [µM],IC50 (HCT-116 [6]) [µM],IC50 (K562) [µM],IC50 [7] [µM],IC50 (U2OS) [µM],IC50 (HL-60) [µM],IC50 (HepG2) [µM],IC50 (HeLa S3) [µM],Activity (Adenosine kinase [8]) [%],IC50 (Adenosine kinase [9]) [µM],Activity (Influenza A virus),Activity (Human orthopneumovirus),other results
Cn1ccc2c1c1c(Cl)ncnc1n2[C@@H]1O[C@H](CO)[C@@H](O)[C@H]1O,0.37,> 44.4,0.06,1.2,50,2.99,0.06,50,0.17,0.15,0.18,50,0.62,0.06,0.16,0.57,77,> 10,inactive,inactive,Activity (Coxsackievirus B3): inactive; Activity (Human alphaherpesvirus 1): inactive; Activity (dengue virus type 2): inactive
Cc1ncnc2c1c1ccn(C)c1n2[C@@H]1O[C@H](CO)[C@@H](O)[C@H]1O,> 44.4,> 44.4,> 44.4,> 50,> 50,> 50,> 50,> 50,> 50,> 50,> 50,> 50,> 50,> 50,> 50,> 50,0,> 10,inactive,inactive,Activity (Coxsackievirus B3): inactive; Activity (Human alphaherpesvirus 1): inactive; Activity (dengue virus type 2): inactive
Cn1ccc2c3c(-c4cc5ccccc5o4)ncnc3n([C@@H]3O[C@H](CO)[C@@H](O)[C@H]3O)c21,7.83,27.5 to 29.1,15.5,44.7,45.2,35.4,9.48,30.6,36.5,36.4,22.1,23,28.9,> 50,> 50,> 50,0,0.47,inactive,inactive,Activity (Coxsackievirus B3): inactive; Activity (Human alphaherpesvirus 1): inactive; Activity (dengue virus type 2): inactive
OC[C@H]1O[C@@H](n2c3ccoc3c3c(-c4ccco4)ncnc32)[C@H](O)[C@@H]1O,0.17,> 44.4,> 44.4,> 50,> 50,> 50,0.45,> 50,> 50,> 50,7.03,7.01,4.21,2.55,> 50,> 50,34,3.94,inactive,inactive,Activity (Coxsackievirus B3): inactive; Activity (Human alphaherpesvirus 1): inactive; Activity (dengue virus type 2): inactive
CN(C)c1ncnc2c1c1occc1n2[C@@H]1O[C@H](CO)[C@@H](O)[C@H]1O,> 44.4,> 44.4,> 44.4,> 50,> 50,> 50,> 50,> 50,> 50,> 50,> 50,> 50,> 50,> 50,> 50,> 50,7,> 10,inactive,inactive,Activity (Coxsackievirus B3): inactive; Activity (Human alphaherpesvirus 1): inactive; Activity (dengue virus type 2): inactive
Cn1ccc2c3c(Cl)ncnc3n([C@@H]3O[C@H](CO)[C@@H](O)[C@H]3O)c21,36.4,> 44.4,> 44.4,> 50,> 50,> 50,> 50,> 50,> 50,> 50,> 50,> 50,> 50,> 50,> 50,> 50,0,> 10,inactive,inactive,Activity (Coxsackievirus B3): inactive; Activity (Human alphaherpesvirus 1): inactive; Activity (dengue virus type 2): inactive
Cn1ccc2c1c1c(-c3ccco3)ncnc1n2[C@@H]1O[C@H](CO)[C@@H](O)[C@H]1O,0.22,> 44.4,> 44.4,> 50,> 50,> 50,> 50,> 50,> 50,> 50,> 50,> 50,7.37,> 50,> 50,> 50,11,7.12,inactive,inactive,Activity (Coxsackievirus B3): inactive; Activity (Human alphaherpesvirus 1): inactive; Activity (dengue virus type 2): inactive
OC[C@H]1O[C@@H](n2c3ccoc3c3c(-c4ccoc4)ncnc32)[C@H](O)[C@@H]1O,0.78,> 44.4,> 44.4,0.52,> 50,> 50,0.21,> 50,12.1,10.7,0.42,9.78,0.64,1.92,6.71,13.1,38,> 10,inactive,inactive,Activity (Coxsackievirus B3): inactive; Activity (Human alphaherpesvirus 1): inactive; Activity (dengue virus type 2): inactive
Cn1ccc2c3c(-c4ccco4)ncnc3n([C@@H]3O[C@H](CO)[C@@H](O)[C@H]3O)c21,0.34,2.63 to 16.4,0.77,5.36,5.89,5.73,1.36,2.17,3.82,4.01,4.03,2.4,3.49,3,> 50,2.97,0,3.58,inactive,inactive,Activity (Coxsackievirus B3): inactive; Activity (Human alphaherpesvirus 1): inactive; Activity (dengue virus type 2): inactive
